# From PubChem BioAssay
# This is a sample that favours compounds with a hit; in the whole collection about 2.3% have one here.
# HIV Env fusion: inhibitors of HIV-1 Env-driven cell-cell fusion, primary screen, HeLa-JRFL effector, CEM21 target cells, luciferase; inhibition, % at 12.3 µM; actives 1.1% (n = 360,000);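 active = mean replicate inhibition score of at least 50 and every replicate individually at or above 50; inconclusive = only one of the two criteria met; inactive = mean below 50 and not all replicates reaching 50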;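 note: 0% = plate neutral controls and 100% = maraviroc near 300 nM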
# Glyco luc inh: increase of ERlucT glycosylation luciferase signal, primary screen, N-linked glycosylation inhibitor project, D54 ERlucT cells, luminescence, set 2. D54 ERlucT glycosylation luciferase reporter, 24 h; percent of 100 nM tunicamycin response. reporter increase, % at 12.5 µM. actives 0.23% (n = 360,000). AID 588692, 2011;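 active = mean luciferase reporter signal, scaled so untreated is 0 and the glycosylation-blocking control 100, at or above a set limit in every replicate; inconclusive = mean reaches the limit but not every replicate does; inactive = mean below the limit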;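 note: luciferase carries N-glycosylation sites so blocking glycosylation raises the light; 0% = median of neutral control wells and 100% = median of 100 nM tunicamycin wells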
# PfHsp90 set2: growth inhibition of PfHsp90-expressing yeast, primary screen, antimalarial PfHsp90 inhibitor project, S. cerevisiae, BacTiter-Glo luminescence, single point, set 2. actives 0.32% (n = 310,000). AID 504621, 2011. BacTiter-Glo ATP, 48 h; yeast lacking PDR1 and PDR3 efflux regulators. inhibition, % at 9.4 µM;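 active = every replicate shows inhibition above about 80%, whatever the replicate mean, limit read from the data; inconclusive = mean inhibition reaches the set limit but some replicate falls short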;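 note: 0% = DMSO neutral controls and 100% = 20 µM radicicol positive controls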
# Rtt109 HAT inh: inhibitors of C. albicans Rtt109/Vps75 HAT, primary screen, biochemical, ThioGlo CoA-SH fluorescence, plate reader. Histone acetyltransferase RTT109 (Candida albicans (strain SC5314 / ATCC MYA-2876)), …. purified Rtt109/Vps75, 4 h. inhibition, % at 34.9 µM. actives 0.16% (n = 330,000);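 active = inhibition of at least 50% in every replicate; inconclusive = best replicate reaches 50% inhibition but some replicates fall short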
# Target sequence (Q5AAJ8 whole entry, looked up): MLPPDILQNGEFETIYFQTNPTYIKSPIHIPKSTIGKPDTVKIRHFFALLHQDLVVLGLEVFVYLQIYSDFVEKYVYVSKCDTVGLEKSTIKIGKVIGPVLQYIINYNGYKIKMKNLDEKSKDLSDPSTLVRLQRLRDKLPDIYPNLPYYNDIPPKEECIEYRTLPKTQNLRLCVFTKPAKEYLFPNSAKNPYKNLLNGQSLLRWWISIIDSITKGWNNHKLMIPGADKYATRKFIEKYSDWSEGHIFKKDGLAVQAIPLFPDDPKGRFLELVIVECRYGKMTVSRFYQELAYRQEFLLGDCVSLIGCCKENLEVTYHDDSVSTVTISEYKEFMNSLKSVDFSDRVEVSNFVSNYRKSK
# PAX8 reporter: inhibitors of PAX8-driven TPO luciferase reporter, primary screen, RMG-I cells, single concentration; SteadyGlo, 24 h; inhibition, % at 12.6 µM; actives 1.2% (n = 360,000);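 active = mean replicate inhibition at least 60% with every replicate also reaching 60%; inconclusive = only one of the two criteria is met; inactive = mean below 60% and not all replicates reaching 60%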;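 note: luciferase light reporting Pax8 driven TPO promoter activity; plate controls were median of neutral control wells for no effect and mitoxantrone controls for full effect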
# Arr AP2 block: inhibitors of beta-arrestin/AP2 binding, primary screen, biochemical, GPCR trafficking, flow cytometry | FITC-arrestin peptide / GST-AP2 beads; AP2 beta2 appendage carries R879A mutation | actives 0.31% (n = 340,000) | inhibition, % at 10 µM | AID 504490, 2011 | beta-arrestin 1 C-terminal peptide binding to AP2 beta2-adaptin appendage (human);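 active = inhibition above a set limit, near 3 SD of compounds lacking own fluorescence, cut at about 54% in these data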;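 note: plate controls were DMSO wells for no effect and 5 µM unlabelled arrestin peptide for full effect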
#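 Material – AP2 appendage R879A on GSH beads · Buffer or medium – PBS with 0.05% Tween 20 and 0.1% BSA · Probe or stimulus – fluorescein-tagged arrestin peptide at 50 nM final · Incubation – compound with beads 12 min RT, then probe 1 h RT · Detection – high-throughput flow cytometry of beads, ex 488, em 535 nm · Evaluation – percent response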
# The depositor's hits bear a star; ? = inconclusive; . = not tested or not shown; [ ] = another dose, or the depositor's remark.
SMILES,HIV Env fusion,Glyco luc inh,PfHsp90 set2,Rtt109 HAT inh,PAX8 reporter,Arr AP2 block
COc1cc(-c2noc(C)c2C#Cc2ccc(N)cc2)cc(OC)c1OC,-335.3,8.6,-8.1,5.8,75.5*,1.7
C#CCNC(=O)C1=C[C@@H](c2cn(C(C)=O)c3ccccc23)[C@H](CCCO)[C@@H](OCC)O1,-2.6[16.7 µM],.,.,.,.,.
CC(C)CC(=O)/C(=C/c1ccc(N(C)C)cc1)n1cncn1,11.3,2.5,14.7,-3.1,-6.3,1.4
Cc1noc(C)c1S(=O)(=O)Nc1ccc2c(c1)CC(=O)N([C@H](C)CO)C[C@H](C)[C@H](CN(C)Cc1ccc3c(c1)OCO3)O2,-10.2[16.7 µM],.,.,.,-11.8,.
O=C1/C(=C/c2ccccc2F)SC(=S)N1CC(=O)N1CCCCC1c1cccnc1 (centres undefined),9.3,-8.3,-28.6,7.7,100.1*,-2.4
Cc1noc(NS(=O)(=O)c2ccc(N/C=C\C(=O)c3ccncc3)cc2)c1C,3.1,1.2,.,.,11.1,0.7
Cc1c(C(=O)OCC2CCCO2)[nH]c2c1C(=O)CC(c1ccco1)C2 (centres undefined),.,15.8,-12.3,12.4,.,25.1
Cc1ccc(S(=O)(=O)N(C)C[C@H]2OCCCC[C@H](C)Oc3ccc(NS(=O)(=O)c4ccc(Cl)cc4)cc3C(=O)N([C@@H](C)CO)C[C@H]2C)cc1,-18.6[16.7 µM],.,.,.,25.1,.
C[C@@H]1CN([C@H](C)CO)C(=O)c2cc(NC(=O)Nc3ccc4c(c3)OCO4)ccc2O[C@H]1CN(C)Cc1ccccc1,-4.4[16.7 µM],.,.,.,-22.5,.
COc1cc(NC(=O)c2ccccc2)c(OC)cc1NC(C)=O,-85.4,0.3,-7.3,7.5,.,-2.4
CC(C)NC(=O)Nc1ccc2c(c1)C(=O)N([C@@H](C)CO)C[C@H](C)[C@@H](CN(C)Cc1ccc(-c3ccccc3)cc1)O2,7.4[16.7 µM],.,.,.,1.1,.
COc1ccccc1CN(C)C[C@@H]1OCc2ccccc2-c2c(n(C)c3ccccc23)C(=O)N([C@@H](C)CO)C[C@@H]1C,.,.,.,.,3.9,.
C[C@@H]1CN([C@@H](C)CO)C(=O)c2cc(-c3cccnc3)cnc2O[C@H]1CN(C)C(=O)Nc1ccccc1,.,.,.,.,-6.1,.
Cc1nn(Cc2ccc(Cl)cc2)c(=O)n1N(C)c1ncc(C(F)(F)F)cc1Cl,.,12.6,-2.6,9.7,.,-3.9
Cc1cc2c(=Cc3ccc(N(C)C)cc3)c3ccccc3n2[n+]1C,34.6,66.4*,10.5,3.0,.,48.7
CN1CCN(C(=O)c2cc(COc3ccc(F)cc3Cl)on2)CC1c1ccccc1 (centres undefined),2.6,4.9,72.3,1.3,19.3,22.7
CC(C)(C)c1ccc(-c2cn(-c3ccc(Br)cc3)c3[n+]2CCCS3)cc1,?,1.9,-10.6,9.7,95.3*,-2.0
Fc1ccc(NC(=S)NNc2ncc(C(F)(F)F)cc2Cl)c(F)c1,69.6*,-1.6,-18.3,-1.1,85.4*,-9.2
COc1ccc(NC(=O)Cn2ncc(Cl)c(Cl)c2=O)cc1S(=O)(=O)N1CCOCC1,-46.3,13.3,0.0,-3.8,83.5*,13.0
COc1ccc2[nH]c(=O)c(CN(Cc3nnnn3Cc3ccccc3)CC3CCCO3)cc2c1 (centres undefined),111.6*,1.5,10.2,53.0*,.,8.5
CNS(=O)(=O)c1ccc2c3c(cccc13)C(=O)N2,12.9,1.0,19.7,3.2,14.5,9.7
CCOC(=O)/C=C/C(=O)OCc1csc(CC(=O)Nc2ccccc2C)n1,5.6,-5.4,0.5,2.4,14.7,-9.1
CC(C)NC(=O)N(C)C[C@H]1Oc2ncc(-c3cccc(C#N)c3)cc2C(=O)N([C@H](C)CO)C[C@@H]1C,0.8[16.7 µM],.,.,.,.,.
COc1ccc(S(=O)(=O)Nc2ccc3c(c2)C(=O)N([C@@H](C)CO)C[C@@H](C)[C@H](CN(C)Cc2ccc(C(F)(F)F)cc2)OCCCC[C@H](C)O3)cc1,?,.,.,.,95.8*,.
O=C1/C(=C\c2cccc(O)c2O)SC(=S)N1Cc1ccccc1,10.8,-1.5,108.4*,-0.8,3.9,0.8
SMILES,HIV Env fusion,Glyco luc inh,PfHsp90 set2,Rtt109 HAT inh,PAX8 reporter,Arr AP2 block
O=C(C[C@@H]1CC[C@H](NC(=O)c2cccc(F)c2)[C@H](CO)O1)NCc1ccc(Oc2ccccc2)cc1,62.3*[16.7 µM],.,.,.,27.8,.
C[C@@H]1CCCCO[C@@H](CN(C)C(=O)c2ccncc2)[C@H](C)CN([C@H](C)CO)C(=O)c2cc(NS(=O)(=O)c3ccc(Cl)cc3)ccc2O1,-26.3[16.7 µM],.,.,.,-9.2,.
NC(N)=NC(=O)c1nc(Cl)c(N2CCCCCC2)nc1N,61.7*,-4.2,4.1,27.2,-54.0,0.1
C[C@H](CO)N1C[C@H](C)[C@H](CN(C)S(=O)(=O)c2ccccc2)Oc2ccc(NS(=O)(=O)c3cccs3)cc2CC1=O,63.9*[16.7 µM],.,.,.,4.3,.
C[C@@H]1CN([C@@H](C)CO)C(=O)Cc2cc(NC(=O)C3CC3)ccc2O[C@@H]1CN(C)S(=O)(=O)c1ccccc1,7.4[16.7 µM],.,.,.,-14.0,.
CC=Cc1ccc2n(c1=O)C[C@@H]1[C@@H](CO)[C@H](C(=O)N[C@H](C)c3ccccc3)[C@H]2N1Cc1cncnc1 (mixture of isomers),.,.,.,.,-10.8,.
C[C@@H]1CN([C@H](C)CO)C(=O)Cc2cc(NC(=O)Nc3ccccc3)ccc2O[C@@H]1CN(C)C(=O)NC1CCCCC1,.,.,.,.,8.9,.
Nc1cc(=O)[nH]c(SCCSc2ccccc2)n1,58.4*,1.2,-2.5,4.5,18.1,-7.7
O=C(C[C@@H]1CC[C@H]2[C@@H](COC[C@@H](O)CN2Cc2cccc(F)c2)O1)NCC1CCCCC1,.,.,.,.,107.4*,.
COc1ccc2c(c1)OC[C@H]1[C@H]2N2C(=O)c3cc(C)ccc3NC(=O)[C@@]2(C)[C@H]1c1ccccc1,.,39.1*,104.0*,0.3,.,-4.2
CCOc1ccc(-n2c(-c3ccc(Cl)cc3)c[n+]3c2SCC3)cc1,-3.0,2.3,24.7,-11.3,86.3*,3.4
CCC(C)NC(=O)Nc1ccc(Br)cc1 (centres undefined),-11.9,-2.3,-9.9,.,-87.7,1.1
CC(C)NC(=O)N(C)C[C@@H]1Oc2ccc(NS(=O)(=O)c3ccc(Cl)cc3)cc2CC(=O)N([C@H](C)CO)C[C@@H]1C,.,.,.,.,-6.3,.
C[C@H](CO)N1C[C@H](C)[C@H](CN(C)Cc2cccc(C(F)(F)F)c2)Oc2ncccc2C1=O,.,.,.,.,2.7,.
COc1ccc(C2=Nc3ccccc3N(C(=O)Cc3cc(OC)cc(OC)c3)C2C(=O)NC(C)(C)C)cc1 (centres undefined),55.3*,.,.,.,0.2,.
Cc1ccccc1CCN(C(=O)c1csnn1)C(C(=O)NC1CCCC1)c1ccncc1 (centres undefined),79.3*,-1.4,-5.1,0.9,4.6,-1.9
